Published values pooled from the literature.
Lines come from different studies, so protocols differ.
CDK7 with cyclin H: Cyclin-dependent kinase 7, with cyclin H (CDK7, Homo sapiens, UniProt P50613)
HDAC6: Protein deacetylase HDAC6 (HDAC6, Homo sapiens, UniProt Q9UBN7)
ACSL4: Long-chain-fatty-acid--CoA ligase 4 (ACSL4, Homo sapiens, UniProt O60488)

The IC50 of `O=C(/C=C/c1ccc(O)c(O)c1)O[C@H]1[C@H](O)[C@@H](O)[C@H](OCCc2ccc(O)c(O)c2)O[C@@H]1CO` is reported as 73500 nM (3-hydroxy-3-methylglutaryl-coenzyme A reductase (HMGCR, Homo sapiens, UniProt P04035); enzyme activity; inhibitor; absorbance).
The IC50 of `COCCN1CCN(Cc2ccc(-c3n[nH]c4c3C(=O)c3c(NC(=O)NN5CCOCC5)cccc3-4)cc2)CC1` is reported as 832 nM (Protein kinase 6 (Plasmodium falciparum, UniProt Q8IDW1); enzyme activity; inhibitor; radiometric).
`Cc1cc(O)c(-c2ccc([C@@H](C)CN(C)C)cc2)c2c1[nH]c(=O)c1sccc12` has an IC50 of > 1000 nM (CDK7 with cyclin H; enzyme activity; inhibitor).
The IC50 of `CCc1oc2cc(F)c(F)cc2c1C(=O)c1cc(Br)c(O)c(Br)c1` is reported as 135 nM (Solute carrier organic anion transporter family member 2B1 (SLCO2B1, Homo sapiens, UniProt O94956); transporter uptake; inhibitor; radiometric).
For `Cc1cc(S(=O)(=O)NCCO[C@H]2CC[C@H](CN3CCC(c4ccn5c(N6CCC(=O)NC6=O)cnc5c4)CC3)CC2)ccc1Nc1ncc2cc(Cl)c(=O)n(C3CCCC3)c2n1`, the IC50 was 3800 nM (CDK7 with cyclin H; enzyme activity; inhibitor; radiometric).
`O=C1CCC(N2C(=O)c3cccc(NCC(=O)OCCCCc4cn(CCCCCCN5CCc6c(c7ccccc7n6Cc6ccc(C(=O)NO)cc6)C5)nn4)c3C2=O)C(=O)N1` (stereo not shown) has an IC50 of 47 nM (HDAC6; enzyme activity; inhibitor; fluorescence).
With `CN(CCOc1ccc(CC2SC(=O)NC2=O)cc1)c1ccccn1` (stereo not shown) the IC50 was 1100 nM (ACSL4; enzyme activity; inhibitor).
`O=C(NO)c1ccc(Cn2cnc3c(Nc4cccc([N+](=O)[O-])c4)ncnc32)cc1` has an IC50 of < 2 nM (HDAC6; enzyme activity; inhibitor; fluorescence).
`COC(=O)/C=C/c1ccc(OCCN(C)C(=O)c2ccccc2)cc1` gave an IC50 of 7100 nM (Long-chain-fatty-acid--CoA ligase 4 (ACSL4, Homo sapiens, UniProt O60488, Q302M); enzyme activity; inhibitor).
With `CN(CCCCCCNC(=O)COc1ccc(C2CCC(=O)NC2=O)cc1)Cc1cn(Cc2ccc(C(=O)NO)cc2)c2ccccc12` (stereo not shown) the IC50 was 31 nM (HDAC6; enzyme activity; inhibitor; fluorescence).
With `CN(C)C(=O)c1cc2cnc(Nc3ccc(-c4cccc5c(=O)cc(N6CCOCC6)oc45)cc3)nc2n1C1CCCC1` the IC50 was > 10000 nM (CDK7 with cyclin H; enzyme activity; inhibitor).
With `CN(CCOc1cccc(CC2SC(=O)NC2=O)c1)c1ccccc1` (stereo not shown) the IC50 was 10100 nM (ACSL4; enzyme activity; inhibitor).
`CNS(=O)(=O)c1ccc(Nc2ncc(C(F)(F)F)c([C@H]3CC[C@](C)(O)CC3)n2)c(C)c1` has an IC50 of 2130 nM (CDK7 with cyclin H; enzyme activity; inhibitor; radiometric).
`O=C(COc1ccc(C2CCC(=O)NC2=O)cc1)NCCCCCCN1CCc2c(c3ccccc3n2Cc2ccc(C(=O)NO)cc2)C1` (stereo not shown) has an IC50 of 25 nM (HDAC6; enzyme activity; inhibitor; fluorescence).
`COC(=O)/C=C/c1ccc(OCCN(C)C(=O)c2ccc(C3(C(F)(F)F)N=N3)cc2)cc1` has an IC50 of 24400 nM (ACSL4; enzyme activity; inhibitor).
`CCC(CC)COC(=O)[C@H](C)N[P@](=O)(OC[C@H]1O[C@@](C#N)(c2ccc3c(N)ncnn23)[C@H](O)[C@@H]1O)Oc1ccccc1` has an IC50 of 36200 nM (Liver carboxylesterase 1 (CES1, Homo sapiens, UniProt P23141); enzyme activity; inhibitor; absorbance).
`COc1ccc(N(Cc2csc(-c3ccccc3)n2)C(=O)CCCCCC(=O)NO)cc1` has an IC50 of 2.7 nM (HDAC6; enzyme activity; inhibitor).
For `COc1ccc(Nc2ncnc3c2ncn3Cc2ccc(C(=O)NO)cc2)cc1`, the IC50 was < 2 nM (HDAC6; enzyme activity; inhibitor; fluorescence).
`COc1ccc(N(Cc2nc(-c3ccc(F)cc3)cs2)C(=O)CCCCCC(=O)NO)cc1` gave an IC50 of 3.5 nM (HDAC6; enzyme activity; inhibitor).
`CN(CCCOc1ccc(CC2SC(=O)NC2=O)cc1)c1ccccc1` (stereo not shown) gave an IC50 of 600 nM (ACSL4; enzyme activity; inhibitor).
`CNS(=O)(=O)c1ccc(Nc2ncc(C(F)(F)F)c(N3CCCC(C)(O)C3)n2)c(C)c1` (stereo not shown) has an IC50 of 2510 nM (CDK7 with cyclin H; enzyme activity; inhibitor; radiometric).
`CN(CCOc1ccc(CC2SC(=O)NC2=O)cc1)c1ccccc1` (stereo not shown) gave an IC50 of 400 nM (ACSL4; enzyme activity; inhibitor).
`N=C(N)c1ccc(OCCCCCOc2ccc(C(=N)N)cc2)cc1` has an IC50 of > 100000 nM (Prothrombin (F2, Homo sapiens, UniProt P00734); enzyme activity; inhibitor; absorbance).
For `CN(CCOc1ccccc1)c1ccccn1`, the IC50 was > 50000 nM (ACSL4; enzyme activity; inhibitor).
The IC50 of `CN1CCC(CNc2ccc3ncc(-c4cccc(OC(F)(F)F)c4)n3n2)CC1` is reported as 95 nM (5-hydroxytryptamine receptor 1B (HTR1B, Homo sapiens, UniProt P28222); cAMP; agonist).
